# What was measured:
# [1] = AUC (0 to infinity) in CD-1 mouse at 2 mg/kg, iv administered as single bolus dose by LC-MS/MS analysis; format: ADME, organism-based; set-up: time infinity, dose 2 mg/kg, route intravenous; conditions: plasma
# How it was run: (§1)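 Single 2 mg/kg IV bolus via lateral tail vein to male CD-1 mice. Mice euthanized at 0.083–24 h, 3 per time point (27 animals); cardiac-puncture blood into heparin on ice, plasma spun at 4 °C and immediately extracted with acetonitrile/0.1% formic acid plus IS, LC-MS/MS. Noncompartmental CL = Dose/AUC0–inf, t1/2 = 0.693/k, Vss from AUMC/AUC, MRT = Vss/CL.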
# [2] = Plasma clearance in CD-1 mouse at 2 mg/kg, iv administered as single bolus dose by LC-MS/MS analysis; format: ADME, organism-based; set-up: dose 2 mg/kg, route intravenous; how it was run: as §1
# [3] = Mean residence time in CD-1 mouse at 2 mg/kg, iv administered as single bolus dose by LC-MS/MS analysis; format: ADME, organism-based; set-up: dose 2 mg/kg, route intravenous; conditions: in vivo; how it was run: as §1
# [4] = Half life in CD-1 mouse at 2 mg/kg, iv administered as single bolus dose by LC-MS/MS analysis; format: ADME, organism-based; set-up: dose 2 mg/kg, route intravenous; conditions: in vivo; how it was run: as §1
# [5] = Volume of distribution at steady state in CD-1 mouse at 2 mg/kg, iv administered as single bolus dose by LC-MS/MS analysis; format: ADME, organism-based; set-up: dose 2 mg/kg, route intravenous; conditions: in vivo, read-out: Vdss; how it was run: as §1
# [6] = Intrinsic clearance in CD-1 mouse liver microsomes at 0.1 uM by LC-MS/MS analysis in presence of NADPH; format: ADME; conditions: read-out: CLH
# How it was run: (§2)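 Liver microsomes (0.25 mg/mL protein, 0.1 M phosphate pH 7.4) from mouse, rat, dog or human; substrate 0.1 or 1 µM with 1 mM NADPH (mouse also without). Samples at 0, 10, 20, 30, 40 min into acetonitrile with tolbutamide, centrifuged, LC-MS/MS; CLint = (0.693/t1/2)/microsomal protein concentration.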
# [7] = Intrinsic clearance in Sprague-Dawley rat liver microsomes at 0.1 uM by LC-MS/MS analysis in presence of NADPH; format: ADME; conditions: read-out: CLH; how it was run: as §2
# [8] = AUC (0 to infinity) in CD-1 mouse at 20 mg/kg, po administered through gavage by LC-MS/MS analysis; format: ADME, organism-based; set-up: time infinity, dose 20 mg/kg, route oral; conditions: plasma
# How it was run: (§3)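 Male CD-1 mice, fasted overnight, food returned 2 h post-dose; single oral gavage at 20, 50 or 100 mg/kg. Terminal cardiac-puncture blood at 0.25, 0.5, 1, 2, 4, 6, 8, 24 h, 3 mice per time point; heparinized plasma extracted into acetonitrile/formic acid with IS, LC-MS/MS. Noncompartmental analysis: linear trapezoidal AUC extrapolated to infinity, CL/F, F relative to 2 mg/kg IV.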
# [9] = Apparent oral clearance in CD-1 mouse at 20 mg/kg, po administered through gavage by LC-MS/MS analysis; format: ADME, organism-based; set-up: dose 20 mg/kg, route oral; conditions: in vivo; how it was run: as §3
# [10] = Oral bioavailability in CD-1 mouse at 20 mg/kg administered through gavage by LC-MS/MS analysis relative to 2 mg/kg, iv dose; format: ADME, organism-based; conditions: in vivo; how it was run: as §3
# [11] = Cmax in CD-1 mouse at 50 mg/kg, po administered through gavage by LC-MS/MS analysis; format: ADME, organism-based; set-up: dose 50 mg/kg, route oral; conditions: in vivo; how it was run: as §3
# [12] = Tmax in CD-1 mouse at 50 mg/kg, po administered through gavage by LC-MS/MS analysis; format: ADME, organism-based; set-up: dose 50 mg/kg, route oral; conditions: in vivo; how it was run: as §3
# [13] = Half life in CD-1 mouse at 50 mg/kg, po administered through gavage by LC-MS/MS analysis; format: ADME, organism-based; set-up: dose 50 mg/kg, route oral; conditions: in vivo; how it was run: as §3
# [14] = AUC (0 to infinity) in CD-1 mouse at 50 mg/kg, po administered through gavage by LC-MS/MS analysis; format: ADME, organism-based; set-up: time infinity, dose 50 mg/kg, route oral; conditions: plasma; how it was run: as §3
# [15] = Apparent oral clearance in CD-1 mouse at 50 mg/kg, po administered through gavage by LC-MS/MS analysis; format: ADME, organism-based; set-up: dose 50 mg/kg, route oral; conditions: in vivo; how it was run: as §3
# [16] = system: Mus musculus; assay: Oral bioavailability in CD-1 mouse at 50 mg/kg administered through gavage by LC-MS/MS analysis relative to 2 mg/kg, iv dose; format: ADME, organism-based; conditions: in vivo; how it was run: as §3
# [17] = Cmax in CD-1 mouse at 100 mg/kg, po administered through gavage by LC-MS/MS analysis; format: ADME, organism-based; set-up: dose 100 mg/kg, route oral; conditions: in vivo; how it was run: as §3
# [18] = Tmax in CD-1 mouse at 100 mg/kg, po administered through gavage by LC-MS/MS analysis; format: ADME, organism-based; set-up: dose 100 mg/kg, route oral; conditions: in vivo; how it was run: as §3
# [19] = Half life in CD-1 mouse at 100 mg/kg, po administered through gavage by LC-MS/MS analysis; format: ADME, organism-based; set-up: dose 100 mg/kg, route oral; conditions: in vivo; how it was run: as §3
# [20] = AUC (0 to infinity) in CD-1 mouse at 100 mg/kg, po administered through gavage by LC-MS/MS analysis; format: ADME, organism-based; set-up: time infinity, dose 100 mg/kg, route oral; conditions: plasma; how it was run: as §3
# [21] = Apparent oral clearance in CD-1 mouse at 100 mg/kg, po administered through gavage by LC-MS/MS analysis; format: ADME, organism-based; set-up: dose 100 mg/kg, route oral; conditions: in vivo; how it was run: as §3
# [22] = Oral bioavailability in CD-1 mouse at 100 mg/kg administered through gavage by LC-MS/MS analysis relative to 2 mg/kg, iv dose; format: ADME, organism-based; conditions: in vivo; how it was run: as §3
# [23] = Intrinsic clearance in human liver microsomes at 0.1 uM by LC-MS/MS analysis in presence of NADPH; format: ADME; conditions: read-out: CLH; how it was run: as §2
# [24] = Intrinsic clearance in CD-1 mouse liver microsomes at 0.1 uM by LC-MS/MS analysis in absence of NADPH; format: ADME; conditions: read-out: CLH; how it was run: as §2
# [25] = Intrinsic clearance in CD-1 mouse liver microsomes at 1 uM by LC-MS/MS analysis in presence of NADPH; format: ADME; conditions: read-out: CLH; how it was run: as §2
# [26] = Intrinsic clearance in Sprague-Dawley rat liver microsomes at 1 uM by LC-MS/MS analysis in presence of NADPH; format: ADME; conditions: read-out: CLH; how it was run: as §2
# [27] = Intrinsic clearance in Beagle dog liver microsomes at 1 uM by LC-MS/MS analysis in presence of NADPH; format: ADME, Canis lupus familiaris; conditions: read-out: CLH; how it was run: as §2
# [28] = Intrinsic clearance in human liver microsomes at 1 uM by LC-MS/MS analysis in presence of NADPH; format: ADME; conditions: read-out: CLH; how it was run: as §2
# [29] = Intrinsic clearance in CD-1 mouse liver microsomes at 1 uM by LC-MS/MS analysis in absence of NADPH; format: ADME; conditions: read-out: CLH; how it was run: as §2
# [30] = In vitro half life in CD-1 mouse plasma at 0.83 uM by LC-MS/MS analysis; format: ADME, cell-free
# How it was run: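 Screening stability: compound at 0.83 µM in mouse plasma at 37 °C, up to 3 h; timed aliquots quenched into acetonitrile with tolbutamide IS, centrifuged, LC-MS/MS; half-life from depletion, CLint = (0.693/t1/2)/plasma concentration.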
# [31] = Cmax in CD-1 mouse at 20 mg/kg, po administered through gavage by LC-MS/MS analysis; format: ADME, organism-based; set-up: dose 20 mg/kg, route oral; conditions: in vivo; how it was run: as §3
# [32] = Tmax in CD-1 mouse at 20 mg/kg, po administered through gavage by LC-MS/MS analysis; format: ADME, organism-based; set-up: dose 20 mg/kg, route oral; conditions: in vivo; how it was run: as §3
# [33] = Half life in CD-1 mouse at 20 mg/kg, po administered through gavage by LC-MS/MS analysis; format: ADME, organism-based; set-up: dose 20 mg/kg, route oral; conditions: in vivo; how it was run: as §3
# [34] = system: Plasma; assay: Drug metabolism in CD-1 mouse plasma assessed as hydrolysis metabolite formation rate by LC-MS/MS analysis; format: ADME, cell-free
# How it was run: (§4)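 Mouse plasma depletion kinetics at 37 °C, substrate range 0.0023–5 µM, up to 3 h; samples quenched into acetonitrile/tolbutamide, LC-MS/MS. CLint per concentration from t1/2; apparent Vmax and Km fitted by nonlinear regression to Michaelis-Menten, formation rate simulated from fit; mean of two replicates.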
# [35] = Drug metabolism in CD-1 mouse liver microsomes assessed as hydrolysis metabolite formation rate by LC-MS/MS analysis; format: ADME
# How it was run: (§5)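 Mouse liver microsomes 0.25 mg/mL in 0.1 M phosphate pH 7.4, with or without 1 mM NADPH, substrate 0.0023–5 µM; sampling to 40 min into acetonitrile/IS, LC-MS/MS depletion. Hydrolysis Vmax/Km solved from no-NADPH incubations, then NADPH-dependent constants; metabolite formation rate simulated from fitted constants; duplicates.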
# [36] = Drug metabolism in CD-1 mouse NADPH-fortified liver microsomes assessed as hydrolysis metabolite formation rate by LC-MS/MS analysis; format: ADME; how it was run: as §5
# [37] = system: Plasma; assay: Drug metabolism in CD-1 mouse plasma assessed as maximum intrinsic clearance for hydrolysis metabolite formation by LC-MS/MS analysis; format: ADME, cell-free; how it was run: as §4
# [38] = Fraction unbound in CD-1 mouse liver microsomes after 7 hrs by equilibrium dialysis method; format: ADME
# How it was run: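 Equilibrium dialysis of 0.25 mg/mL mouse liver microsomes in phosphate buffer against PBS, 7 h at 37 °C, 5% CO2, test compound 0.1, 0.5 or 2 µM, triplicate; LC-MS/MS; fraction unbound = buffer/microsome concentration.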
# [39] = Fraction unbound in CD-1 mouse plasma after 7 hrs by equilibrium dialysis method; format: ADME, cell-free
# How it was run: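 Mouse plasma pre-treated 20 min with 100 µM DFP to block hydrolysis, spiked at 0.1, 0.5 or 2 µM, equilibrium dialysis against PBS for 7 h at 37 °C, 5% CO2, triplicate; matrix-matched samples extracted with acetonitrile/IS, LC-MS/MS; fu = buffer/plasma concentration.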
# [40] = system: Plasma; assay: Metabolic stability in CD-1 mouse plasma assessed as hydrolysis product M1 [(1s,4s)-4-(2-amino-6-((4-(2-hydroxypropan-2-yl)piperidin-1-yl)methyl)-1H-benzo[d]imidazol-1-yl)-N-isopropylcyclohexanecarboxamide] formation at 5 uM after 20 mins by LC-MS/MS analysis; format: ADME, cell-free
structure (smiles),measurement,setting,value
CC(C)NC(=O)[C@H]1CC[C@@H](n2/c(=N/C(=O)c3ccc(F)cc3)[nH]c3ccc(CN4CCC(C(C)(C)O)CC4)cc32)CC1,AUC(0-inf),[1],0.627 µM·h
same,clearance,[2],92 mL/min/kg
same,MRT,[3],0.474 h
same,half-life,[4],1.05 h
same,Vd,[5],2.62 L/kg
same,microsomal CLint at 0.1 µM,[6],891 µL/min/mg
same,microsomal CLint at 0.1 µM,[7],14 µL/min/mg
same,AUC(0-inf),[8],1.31 µM·h
same,CL/F,[9],437 mL/min/kg
same,bioavailability,[10],21.1%
same,Cmax,[11],10.7 µM
same,Tmax,[12],1 h
same,half-life,[13],2.3 h
same,AUC(0-inf),[14],23.7 µM·h
same,CL/F,[15],60.8 mL/min/kg
same,F,[16],151%
same,Cmax,[17],15.2 µM
same,Tmax,[18],1 h
same,half-life,[19],2.17 h
same,AUC(0-inf),[20],37.4 µM·h
same,CL/F,[21],77.2 mL/min/kg
same,bioavailability,[22],120%
same,microsomal CLint at 0.1 µM,[23],93 µL/min/mg
same,microsomal CLint at 0.1 µM,[24],805 µL/min/mg
same,microsomal CLint at 1 µM,[25],110 µL/min/mg
same,microsomal CLint at 1 µM,[26],13 µL/min/mg
same,microsomal CLint at 1 µM,[27],33 µL/min/mg
same,microsomal CLint at 1 µM,[28],67 µL/min/mg
same,microsomal CLint at 1 µM,[29],50 µL/min/mg
same,half-life at 0.83 µM,[30],0.2 h
same,Cmax,[31],0.782 µM
same,Tmax,[32],0.25 h
same,half-life,[33],1.23 h
same,Vmax(app),[34],19.7 pmol/min/mL
same,Km,[34]; read-out: Km(app),0.276 µM
same,Vmax(app),[35],82 pmol/min/mg
same,Km,[35]; read-out: Km(app),0.0437 µM
same,Vmax(app),[36],45.4 pmol/min/mg
same,Km,[36]; read-out: Km(app),0.263 µM
same,CL,[37],71.4 uL/min.ml
same,fraction unbound at 7 h,[38],0.76
same,fraction unbound at 7 h,[39],0.02
same,Drug metabolism,[40],metabolite_detected
